# Source: PubChem
# HKDC1 act – activators of human hexokinase HKDC1. Q2TB90. recombinant HKDC1, G6PDH/diaphorase resazurin fluorescence; stronger effect = lower value. activity change, negative = activation, % at 20 µM. hit rate 0.056% among 340,000. AID 493187;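 active means activation of 40% or more at 20 µM, a change of -40% or lower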
# Target sequence (Q2TB90 whole entry, looked up): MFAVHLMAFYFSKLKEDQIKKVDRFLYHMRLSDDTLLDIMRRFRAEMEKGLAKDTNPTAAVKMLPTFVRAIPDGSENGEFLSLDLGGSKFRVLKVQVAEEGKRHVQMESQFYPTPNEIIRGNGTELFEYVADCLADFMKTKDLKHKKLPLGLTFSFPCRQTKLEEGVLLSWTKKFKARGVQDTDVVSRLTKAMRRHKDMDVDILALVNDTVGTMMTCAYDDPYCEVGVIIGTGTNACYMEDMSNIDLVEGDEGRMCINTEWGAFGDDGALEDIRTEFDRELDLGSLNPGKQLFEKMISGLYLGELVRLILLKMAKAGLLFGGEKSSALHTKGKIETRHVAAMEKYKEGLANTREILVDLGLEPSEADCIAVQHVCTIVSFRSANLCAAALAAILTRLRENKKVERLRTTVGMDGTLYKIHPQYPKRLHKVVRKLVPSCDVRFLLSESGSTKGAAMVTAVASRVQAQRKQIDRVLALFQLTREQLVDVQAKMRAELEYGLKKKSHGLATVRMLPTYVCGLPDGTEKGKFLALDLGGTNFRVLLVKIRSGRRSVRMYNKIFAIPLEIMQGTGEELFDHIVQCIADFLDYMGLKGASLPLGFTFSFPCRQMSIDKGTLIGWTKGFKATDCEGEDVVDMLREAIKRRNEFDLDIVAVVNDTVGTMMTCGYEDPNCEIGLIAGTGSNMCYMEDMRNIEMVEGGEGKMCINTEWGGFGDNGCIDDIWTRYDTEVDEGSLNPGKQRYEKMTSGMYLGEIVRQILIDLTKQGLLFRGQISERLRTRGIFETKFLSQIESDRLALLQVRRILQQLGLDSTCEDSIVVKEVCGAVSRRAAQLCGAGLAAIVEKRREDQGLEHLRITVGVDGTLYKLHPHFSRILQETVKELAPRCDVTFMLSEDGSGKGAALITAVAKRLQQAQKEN
#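 Signal: coupled resazurin-to-resorufin fluorescence, Ex 525/Em 613 nm. Test system: in-house human HKDC1 enzyme, G6PDH and diaphorase coupling enzymes. Quantity: HKDC1 5 µg/mL. Timing: 90 min reaction at room temperature, dark.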
# Numbers without * were called inactive. These entries were drawn from the full list.
SMILES,HKDC1 act
Cc1ccc2c(C)c3ccc4ccccc4c3c[n+]2c1,-52.8*
O=c1c2ccccc2[se]n1-c1ccccc1,-115.9*
CCOC(=O)c1c(-n2c(C)cc(/C=C3\C(=O)NC(=O)N(C)C3=O)c2C)sc2c1CCCC2,51.2
COC(=O)C1=C(C(=O)OC)SC2(S1)C(C(=O)OC)=C(C(=O)OC)Sc1c2ssc1=O,-108.7*
O=C1CC=C2C3CC4N(CCC45c4cc(O)c(O)cc4N1C25)CC3=CCBr (stereo unspecified),44.6
O=C1C=CC(=O)C=C1,48.3
Cn1c(=O)c2c(nc(N/N=C/c3c(O)n(C4CCCCC4)c(=S)[nH]c3=O)n2C)n(C)c1=O,-46.3*
O=C1NC(=S)NC(=O)C1=Cc1ccc2c(c1)CCN2CCCCl,59.0
CCn1nc(-c2ccccc2)nc2c(=O)n(C)c(=O)nc1-2,-83.0*
COC(=O)C1CN(C#N)N(c2ccc(Cl)cc2)C12c1ccccc1-c1ccccc12 (stereo unspecified),87.2
CC[C@H](C)/C=C(C)/C=C/C1=CC2=C(Cl)C(=O)[C@](C)(OC(C)=O)C(=O)C2=CO1,58.9
COc1cc(O)cc2c1cc([N+](=O)[O-])c1c(C(=O)O)cc3c(c12)OCO3,35.8
Cc1cc(/C=C2\C(=O)NC(=O)N(c3ccc(Cl)cc3)C2=O)c(C)n1-c1sc2c(c1C#N)CCCC2,68.9
NC(=O)c1ccc(N=Cc2c(O)n(Cc3ccco3)c(=O)[nH]c2=O)cc1,36.2
N#CC(C#N)=Cc1ccc(C=C(C#N)C#N)cc1,37.6
Brc1ccc(C2N3CCCN23)cc1 (stereo unspecified),-79.3*
CC[C@H](C)/C=C(C)/C=C/C1=CC2=C(Cl)C(=O)[C@@](C)(OC(C)=O)C(=O)C2=CO1,62.8
O=C1NC(=S)N(c2ccc(F)cc2)C(=O)/C1=C\c1ccoc1,50.9
Nc1c(Br)cc2c3c(cccc13)-c1ccccc1-2,70.5
